CHOP UPR activ = apoptotic UPR (CHOP) activation | activation, % at 10 µM | CHO-CHOP luciferase reporter, luminescence; percent of tunicamycin response over DMSO baseline | 0.34% of 330,000 active | AID 449763;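 active means at 10 µM dose, activation of 40% or more, normalized to positive control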
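Dosing – one dose, 10 µM in 0.5% DMSO · System – CHO-CHOP cells, stable luciferase reporter of PERK-eIF2a-CHOP signalling · Input – 500 cells/well · Control set – tunicamycin 10 µg/mL final as positive, DMSO-only wells as negative · Timing – 6 h compound treatment, 37 °C · Measure – % activation vs tunicamycin · Technique – luminescence read with Steady-Glo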
VLA-4 inh = inhibition in a human VLA-4 binding assay. VLA-4 expressing cells, ligand binding flow cytometry. inhibition, % (about 7 µM as worked out from the volumes in the protocol). 0.2% of 330,000 active. AID 2557; in the data active means inhibition above about 50%
Target sequence (P13612 whole entry, looked up): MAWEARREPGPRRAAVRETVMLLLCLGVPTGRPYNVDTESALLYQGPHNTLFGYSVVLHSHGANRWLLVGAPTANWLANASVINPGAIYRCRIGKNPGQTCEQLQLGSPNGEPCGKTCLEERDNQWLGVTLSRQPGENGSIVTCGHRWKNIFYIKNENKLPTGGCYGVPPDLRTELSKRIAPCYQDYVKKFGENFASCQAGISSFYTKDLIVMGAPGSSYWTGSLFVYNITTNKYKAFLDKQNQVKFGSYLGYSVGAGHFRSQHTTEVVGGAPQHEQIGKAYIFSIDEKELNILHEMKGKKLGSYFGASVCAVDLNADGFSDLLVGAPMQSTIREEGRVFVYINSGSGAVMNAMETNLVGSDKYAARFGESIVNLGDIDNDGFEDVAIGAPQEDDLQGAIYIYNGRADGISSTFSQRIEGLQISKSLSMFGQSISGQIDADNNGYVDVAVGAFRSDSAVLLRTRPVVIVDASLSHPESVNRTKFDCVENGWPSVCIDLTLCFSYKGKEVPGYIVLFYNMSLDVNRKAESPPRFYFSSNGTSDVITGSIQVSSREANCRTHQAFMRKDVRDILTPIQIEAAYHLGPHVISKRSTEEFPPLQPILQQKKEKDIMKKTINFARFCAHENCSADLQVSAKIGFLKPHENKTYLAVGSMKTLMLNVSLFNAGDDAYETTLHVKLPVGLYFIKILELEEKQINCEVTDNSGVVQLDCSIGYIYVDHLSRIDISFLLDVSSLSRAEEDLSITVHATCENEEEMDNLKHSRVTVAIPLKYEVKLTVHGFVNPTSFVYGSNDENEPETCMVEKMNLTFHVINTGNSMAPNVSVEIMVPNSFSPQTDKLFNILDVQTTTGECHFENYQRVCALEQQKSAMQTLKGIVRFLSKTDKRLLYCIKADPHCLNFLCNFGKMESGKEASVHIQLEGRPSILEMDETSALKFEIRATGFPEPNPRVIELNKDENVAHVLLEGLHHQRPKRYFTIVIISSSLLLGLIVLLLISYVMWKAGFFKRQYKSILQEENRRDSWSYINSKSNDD
Beta2AR agonist = agonists of human beta-2 adrenergic receptor inducing internalization | P07550 | response, % (no concentration beside the values) | AID 504454 | 0.43% of 340,000 active | Am2.2-beta2AR cells, FAP receptor internalization, flow cytometry;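 active means response above a set limit, near 3 SD of response in nonfluorescent compounds, cut at about 42% in these data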
CHOP inh = inhibitors of CHOP induction in ER stress response; CHO-K1 CHOP-promoter luciferase, tunicamycin-induced, 15-18 h; inhibition, % at 10 µM; 3.8% of 220,000 active;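 active means compounds that reduced the stress-induced luciferase reporter signal by more than about 70% of percent inhibition, limit read from the data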
UPR XBP1 act = adaptive UPR (XBP1) activation; CHO-XBP1 luciferase reporter, IRE1-XBP1 UPR activation, luminescence; percent of tunicamycin response, DMSO as zero; activation, % at 20 µM; 0.33% of 330,000 active;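 active means versus positive control, 20 µM dose yields 30% or more activation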
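incubation = overnight seeding at 37 °C, 6 h compound treatment at 37 °C | assay system = CHO-XBP1 cells stably carrying IRE1-XBP1-driven luciferase reporter | input = 1000 cells per well | detection = luciferase luminescence | dosing = single point, 20 µM final compound, 1% DMSO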
UPR CHOP confirm = confirmation of apoptotic unfolded protein response (CHOP) activators; activation, % at 10 µM; shares compounds with CHOP UPR activ; CHO-CHOP cells, CHOP-luciferase reporter luminescence; percent of tunicamycin response, DMSO as zero; 64% of 1,000 active; AID 463112; in the data active means activation above about 33%
Of the large screens only hits and unclear results are named; the others gave an inactive call (follow-up assays come after a bar, where shown). The entries come from a sample that favours hits as a whole.

C[C@H](CO)N1C[C@H](C)[C@@H](CN(C)C(=O)NC2CCCCC2)Oc2c(NC(=O)Cc3ccccc3)cccc2C1=O	none (no result: CHOP inh)
CCC(Oc1cc(Cl)ccc1Cl)C(=O)NNC(=O)CCC(=O)O (stereo not drawn)	none
O=C(NCCS(=O)(=O)NC1CCCC1)c1ccc(F)cc1	none (no result: CHOP inh)
CCOC(=O)c1c(NC(=O)c2ccco2)sc2c1CCCC2	none
COC(=O)c1ccc(/C=N/Nc2nc(C)c(C)s2)cc1	none
Cc1cccc(NS(=O)(=O)c2cccc(C(=O)NCC(c3ccco3)N(C)C)c2)c1 (stereo not drawn)	none (no result: CHOP inh)
CC(C)CCNc1nnnc2c1sc1nc(N3CCOCC3)c3c(c12)CC(C)(C)SC3	none
CCOc1ccc2c(c1)C(=NNC(=O)c1ccncc1)c1cc(OCC)ccc1-2	CHOP UPR activ 50 | UPR CHOP confirm 43
CCOC(=O)N1CCC(NC(=O)CS(=O)Cc2nc(-c3ccccc3C)oc2C)CC1 (stereo not drawn)	none (no result: CHOP inh)
Cc1cccc(/C=C/C(=O)c2ccc([N+](=O)[O-])o2)c1	CHOP UPR activ 217, Beta2AR agonist 87 (no result: CHOP inh) | UPR CHOP confirm 142
Cc1cccc(CS(=O)(=O)c2ncc(Cl)c(C(=O)Nc3nnc(C(C)C)s3)n2)c1	CHOP UPR activ 105 (no result: CHOP inh) | UPR CHOP confirm inactive
Cn1cc(/C=C2\SC(=O)NC2=S)c2ccccc21	CHOP UPR activ 51 | UPR CHOP confirm 67
CCCc1cc(=O)[nH]c(SCC(=O)Nc2nc(-c3ccccc3)cs2)n1	none
COc1ccc(OC)c(/C=C/C(=O)N2C(=O)c3cccc(N)c3C2=O)c1	CHOP UPR activ 53, CHOP inh 90 | UPR CHOP confirm 62
Cc1nn(-c2ccccc2)c(Cl)c1C(=O)Nc1nnc(C2CCCCC2)s1	none
Cc1ccccc1NC1=CC(=O)CC(C)(C)C1	none
CC(C)=C(NC(=O)c1ccccc1)C(=O)Nc1ccc(C(=O)O)cc1	none
COc1cc(/C=C2\C(=O)ON=C2c2ccc(Cl)cc2)ccc1O	CHOP UPR activ 180 (no result: CHOP inh) | UPR CHOP confirm 143
CS(=O)(=O)c1ccc(S(=O)CC(=O)Oc2ccc(Cl)cc2)c([N+](=O)[O-])c1 (stereo not drawn)	CHOP UPR activ 51, CHOP inh 108 (no result: Beta2AR agonist) | UPR CHOP confirm inactive
CN(C)c1cc(Nc2ccc(O)cc2)c([N+](=O)[O-])c2nonc12	none
O=C(CCN1C(=O)C2C3C=CC(C4CC34)C2C1=O)Oc1cccc2cccnc12 (stereo not drawn)	CHOP UPR activ 72 | UPR CHOP confirm 60
Cc1ccc(N=C2C(=S)N(c3ccc(C)cc3)C(=N)N2/N=C/c2ccc(Cl)cc2)cc1	CHOP UPR activ 57 | UPR CHOP confirm inactive
Cc1[nH]c2c(C)cccc2c1CCNC(=O)c1ccc2c(c1[N+](=O)[O-])C(=O)c1ccccc1C2=O	CHOP UPR activ 48 | UPR CHOP confirm 40
C=CCN=c1scc(C)n1/N=C/c1ccc(O)c(O)c1	CHOP UPR activ 302 | UPR CHOP confirm 208
COC(=O)C1=C(C(=O)OC)SC2(S1)C(C(=O)OC)=C(C(=O)OC)SC1=C2c2cccc(C)c2NC1(C)C	CHOP UPR activ 40 | UPR CHOP confirm inactive
COc1ccc(/C=C/C(=O)c2ccc([N+](=O)[O-])o2)cc1	CHOP UPR activ 89, Beta2AR agonist 59 (no result: CHOP inh) | UPR CHOP confirm 99
CSc1nnc(NC(=O)c2nc(S(=O)(=O)Cc3cccc(C)c3)ncc2Cl)s1	CHOP UPR activ 55 (no result: CHOP inh) | UPR CHOP confirm 75
COc1ccccc1CC(=O)Nc1ccc(-c2noc(COc3cccc(C)c3C)n2)cc1	none
COC(=O)c1c(NC(=O)c2ccc([N+](=O)[O-])o2)sc2c1CCN(C(C)C)C2	CHOP UPR activ 71 (no result: CHOP inh) | UPR CHOP confirm 56
CCc1ccc(NC2=CC(=O)C(=O)c3ccccc32)cc1	CHOP UPR activ 62 (no result: VLA-4 inh, CHOP inh) | UPR CHOP confirm inactive
CN=c1scc(-c2ccco2)n1/N=C/c1ccc(O)c(O)c1	CHOP UPR activ 52 (no result: VLA-4 inh) | UPR CHOP confirm 70
Cc1ccc(CS(=O)(=O)c2ncc(Cl)c(C(=O)Nc3nnc(C(C)C)s3)n2)cc1	CHOP UPR activ 92 (no result: CHOP inh) | UPR CHOP confirm 38
CCCN(CC(=O)Nc1ccccc1OC)C(=O)c1nc2nc(C)ccn2n1	none (no result: CHOP inh)
Cn1cnnc1SCC(C)(C)NS(=O)(=O)c1ccc(Cl)cc1	none (no result: CHOP inh)
O=C1Nc2ccccc2Oc2cc([N+](=O)[O-])cc(Oc3ccccc3)c21	none
O=C(COC(=O)c1ccccc1)Nc1ncc([N+](=O)[O-])s1	none (no result: CHOP inh)
COc1ccc(C(=O)/C=C/C(=O)N(Cc2ccccc2)C(C(=O)NC2CCCCC2)c2ccncc2)c(O)c1 (stereo not drawn)	none
O=C1OC(c2ccccc2)=C/C1=C/N1CCCCC1	none
Oc1c(N=Nc2ccccn2)ccc2ccccc12	CHOP UPR activ 276, CHOP inh 80 | UPR CHOP confirm 211
CC(C)c1nnc(NC(=O)c2nc(S(=O)(=O)Cc3ccc(F)cc3)ncc2Cl)s1	CHOP UPR activ 80 (no result: CHOP inh) | UPR CHOP confirm inactive
COc1ccc(NC(=O)c2ccccc2NC(=O)CSc2ccccc2)cc1	none
CCOc1ccc(N(CC(=O)N2CCc3ccccc32)S(=O)(=O)c2c(C)noc2C)cc1	none
Fc1ccc(C2Nc3cccc4cccc(c34)N2)cc1	none (no result: CHOP inh)
COc1ccccc1N1C(=O)C=C(Sc2nc(C)cc(C)n2)C1=O	CHOP UPR activ 62 | UPR CHOP confirm 56
Cc1ccccc1/C=C/C(=O)c1ccc([N+](=O)[O-])o1	CHOP UPR activ 112 (no result: Beta2AR agonist, CHOP inh) | UPR CHOP confirm 68
COCCCNC(=O)c1ccc2c3c(onc13)-c1ccccc1C2=O	none
CCn1c(Cc2ccccc2)nnc1SCc1ccc([N+](=O)[O-])cc1	none
CCOc1ccc(S(=O)(=O)NC2CCCCCC2)cc1	none
NC1=NC(=O)/C(=C/c2cccs2)S1	none
Cc1ccc(CS(=O)(=O)c2ncc(Cl)c(C(=O)Nc3ccc(OC(F)F)cc3)n2)cc1	CHOP UPR activ 166 (no result: CHOP inh) | UPR CHOP confirm 34
O=[N+]([O-])c1ccc2nc(Cl)nc(-c3ccccc3)c2c1	CHOP UPR activ 106 (no result: CHOP inh) | UPR CHOP confirm 87
CC(C)(C)C(C(=O)Oc1ccccc1)c1ccccc1 (stereo not drawn)	none (no result: CHOP inh)
COc1cc(OC)cc(C(=O)NC(=S)NCc2ccco2)c1	none
COc1cc(/C=C/C(=O)N2C(=O)c3cccc(N)c3C2=O)cc(OC)c1OC	CHOP UPR activ 68, CHOP inh 94 | UPR CHOP confirm 53
O=C1[C@@H](Oc2ccccc2)[C@@H](c2ccncc2)N1c1ccncc1	none (no result: VLA-4 inh, CHOP inh)

Screening results deposited in PubChem by several laboratories.
